# Reference: ChEMBL document CHEMBL2157989, “Synthesis and biological evaluation of antibody conjugates of phosphate prodrugs of cytotoxic DNA alkylators for the targeted treatment of cancer” (J Med Chem, 2012)
# What was measured:
# [1] = Solubility in DMF at 1.5 mg sonicated for 45 mins followed by centrifugation for 45 mins by UV/Vis spectroscopy; type: physicochemical; details: 0.75 h
# In short: (§1)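 Solid compound (~1.5 mg) in the stated solvent was sonicated 45 min, then centrifuged at 1400g for 45 min. The supernatant concentration was read by UV/vis at 340 nm, using ε = 41500 M⁻¹ cm⁻¹ for the free phenols and 34500 M⁻¹ cm⁻¹ for the phosphate prodrugs (pH 7.0 values).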
# [2] = Prodrug conversion assessed as 1-[S]-(Chloromethyl)-5-hydroxy-3-{{5-[5-(4-methyldithio-3,3- dimethyl butyryl)indol-2-yl-carbonyl amino]indole-2-yl}carbonyl}- 1,2-dihydro-3H-benz[e]indole formation in presence of porcine mucosa alkaline phosphatase at pH 7.4; type: physicochemical; details: pig, isolated protein
# [3] = Solubility in water at 1.5 mg sonicated for 45 mins followed by centrifugation for 45 mins by UV/Vis spectroscopy; type: physicochemical; details: 0.75 h; in short: as §1
# [4] = Prodrug activation assessed as enzyme-mediated compound dephosphorylation in presence of human placenta alkaline phosphatase from P3895 at pH 7.4 by HPLC; details: isolated protein
# [5] = Solubility in water containing 5% dioxane at 1.5 mg sonicated for 45 mins followed by centrifugation for 45 mins by UV/Vis spectroscopy; type: physicochemical; details: 0.75 h
# HL-60 = assay: Cytotoxicity against human HL60 cells assessed as cell survival after 72 hrs by clonogenic assay; type: functional, cell-based; details: HL-60, 72 h
# In short: (§2)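 Cells were kept in RPMI 1640 with 10% heat-inactivated FBS at 37 °C and 6% CO₂. They were plated at 1000–5000 cells/well and exposed to 0–3 nM test agent for 72 h. Medium was then replaced and colonies grew for 7–10 days in total after plating. Colonies were fixed and stained with 0.2% crystal violet in 10% formalin/PBS, then counted. Surviving fraction = colonies in treated wells / colonies in control wells; IC₅₀ was taken from this.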
# [6] = Prodrug activation assessed as enzyme-mediated compound dephosphorylation in presence of bovine alkaline phosphatase P8361 at pH 7.4 by HPLC; details: cattle, isolated protein
# [7] = Solubility in dichloromethane at 1.5 mg sonicated for 45 mins followed by centrifugation for 45 mins by UV/Vis spectroscopy; type: physicochemical; details: 0.75 h
# [8] = Prodrug activation assessed as enzyme-mediated compound dephosphorylation in presence of bovine liver alkaline phosphatase P7034 at pH 7.4 by HPLC; details: cattle, isolated protein
# [9] = Solubility of the compound in 5% DMA and 95% buffer at pH 7 at 1.5 mg sonicated for 45 mins followed by centrifugation for 45 mins by UV/Vis spectroscopy; type: physicochemical
# In short: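 For buffers with 5% or less DMA, a 50 mM stock of compound in DMA is diluted 20–100 times into pH 7.0 buffer. It is then sonicated for 45 min and centrifuged at 1400g for 45 min. Supernatant is quantified by UV/vis at 340 nm, with ε of 41500 (DC1–SR₂ compounds) or 34500 M⁻¹ cm⁻¹ (phosphate prodrugs).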
# [10] = Solubility in ethyl acetate at 1.5 mg sonicated for 45 mins followed by centrifugation for 45 mins by UV/Vis spectroscopy; type: physicochemical; details: 0.75 h; in short: as §1
# Ramos = assay: Cytotoxicity against human Ramos cells assessed as cell survival after 72 hrs by clonogenic assay; type: functional, cell-based; in short: as §2
# [11] = Solubility in methanol at 1.5 mg sonicated for 45 mins followed by centrifugation for 45 mins by UV/Vis spectroscopy; type: physicochemical; details: 0.75 h; in short: as §1
# [12] = Solubility in water containing 5% DMA at 1.5 mg sonicated for 45 mins followed by centrifugation for 45 mins by UV/Vis spectroscopy; type: physicochemical; details: 0.75 h
# [13] = Prodrug activation assessed as enzyme-mediated compound dephosphorylation in presence of wheat germ acid phosphatase Sigma P3627 at pH 7.4 by HPLC; details: isolated protein
# [14] = Prodrug activation assessed as enzyme-mediated compound dephosphorylation in presence of canine intestine alkaline phosphatase P8639 at pH 7.4 by HPLC; details: dog, isolated protein
# [15] = Solubility of the compound in 20% DMA and 80% buffer at pH 7 at 1.5 mg sonicated for 45 mins followed by centrifugation for 45 mins by UV/Vis spectroscopy; type: physicochemical
# In short: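 About 1.5 mg of compound is sonicated for 45 min in pH 7.0 buffer containing 10% or 20% DMA, then centrifuged at 1400g for 45 min. Supernatant concentration is read by UV/vis at 340 nm. ε at pH 7.0 is 41500 M⁻¹ cm⁻¹ for DC1–SR₂ compounds and 34500 M⁻¹ cm⁻¹ for phosphate prodrugs.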
# [16] = Solubility in DMSO at 1.5 mg sonicated for 45 mins followed by centrifugation for 45 mins by UV/Vis spectroscopy; type: physicochemical; details: 0.75 h; in short: as §1
# [17] = Solubility in water containing 5% DMF at 1.5 mg sonicated for 45 mins followed by centrifugation for 45 mins by UV/Vis spectroscopy; type: physicochemical; details: 0.75 h
# [18] = Solubility in chloroform at 1.5 mg sonicated for 45 mins followed by centrifugation for 45 mins by UV/Vis spectroscopy; type: physicochemical; details: 0.75 h; in short: as §1
# [19] = Prodrug conversion assessed as 1-[S]-(Chloromethyl)-5-hydroxy-3-{{5-[5-(3-methyldithiopropionyl)indol-2-yl-carbonyl amino]indole-2-yl}- carbonyl}-1,2-dihydro-3H-benz[e]indole formation in presence of bovine kidney alkaline phosphatase at pH 7.4; type: physicochemical; details: cattle, isolated protein
# COLO 205 = assay: Cytotoxicity against human COLO205 cells assessed as cell survival after 72 hrs by clonogenic assay; type: functional, cell-based; details: COLO 205, 72 h; in short: as §2
# [20] = Prodrug conversion assessed as 5-(3-(Methyldisulfanyl)propanamido)-N-(2-((9aS)-4-oxo-2,4,9,9atetrahydro- 1H-benzo[e]cyclopropa[c]indole-2-carbonyl)-1H-indol- 5-yl)-1H-indole-2-carboxamide in cyclopropyl by HPLC analysis; type: physicochemical
# [21] = Solubility in toluene at 1.5 mg sonicated for 45 mins followed by centrifugation for 45 mins by UV/Vis spectroscopy; type: physicochemical; details: 0.75 h; in short: as §1
# [22] = Stability of the compound in 5 % DMA assessed as cyclopropyl ring formation incubated for 1 yr at room temperature at pH 7 by HPLC analysis; type: physicochemical; details: buffer, pH 7, 8766 h
# In short: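 Phosphate prodrug is stored for one year at room temperature in phosphate buffer containing 5% DMA at pH ~7. Conversion to the ring-closed cyclopropyl form is monitored by HPLC.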
# [23] = Solubility in DMA at 1.5 mg sonicated for 45 mins followed by centrifugation for 45 mins by UV/Vis spectroscopy; type: physicochemical; details: 0.75 h; in short: as §1
# [24] = Prodrug activation assessed as enzyme-mediated compound dephosphorylation in presence of bovine intestinal mucosa alkaline phosphatase P7640 at pH 7.4 by HPLC; details: cattle, isolated protein
# [25] = Prodrug activation assessed as enzyme-mediated compound dephosphorylation in presence of porcine kidney alkaline phosphatase P4439 at pH 7.4 by HPLC; details: pig, isolated protein
# [26] = Solubility in water containing 5% THF at 1.5 mg sonicated for 45 mins followed by centrifugation for 45 mins by UV/Vis spectroscopy; type: physicochemical; details: 0.75 h
# [27] = Solubility in water containing 5% acetone at 1.5 mg sonicated for 45 mins followed by centrifugation for 45 mins by UV/Vis spectroscopy; type: physicochemical; details: 0.75 h
# [28] = Solubility in ethanol at 1.5 mg sonicated for 45 mins followed by centrifugation for 45 mins by UV/Vis spectroscopy; type: physicochemical; details: 0.75 h; in short: as §1
SMILES,solubility [1],Drug metabolism [2],solubility [3],Drug metabolism [4],solubility [5],IC50 (HL-60),Drug metabolism [6],solubility [7],Drug metabolism [8],solubility at 0.75 h [9],solubility [10],IC50 (Ramos),solubility [11],solubility [12],Drug metabolism [13],Drug metabolism [14],solubility at 0.75 h [15],solubility [16],solubility [17],solubility [18],further results
CSSCCC(=O)Nc1ccc2[nH]c(C(=O)Nc3ccc4[nH]c(C(=O)N5C[C@@H](CCl)c6c5cc(OP(=O)(O)O)c5ccccc65)cc4c3)cc2c1,soluble,Active,Insoluble,Active,soluble,1.8 nM,Active,Insoluble,Active,3000 µM,Insoluble,1.9 nM,Insoluble,soluble,Active,Active,> 6000 µM,soluble,soluble,Insoluble,Drug metabolism [19]: Active; IC50 (COLO 205): > 3 nM; Drug metabolism [20]: Active; solubility [21]: Insoluble; Drug degradation [22]: 3%; solubility [23]: soluble; Drug metabolism [24]: Active; Drug metabolism [25]: Active; solubility [26]: soluble; solubility [27]: soluble; solubility [28]: Insoluble
CSSC(C)(C)CCC(=O)Nc1ccc2[nH]c(C(=O)Nc3ccc4[nH]c(C(=O)N5C[C@@H](CCl)c6c5cc(OP(=O)(O)O)c5ccccc65)cc4c3)cc2c1,soluble,Active,Insoluble,Active,soluble,1.9 nM,Active,Insoluble,Active,2900 µM,Insoluble,2 nM,Insoluble,soluble,Active,Active,> 6000 µM,soluble,soluble,Insoluble,Drug metabolism [19]: Active; IC50 (COLO 205): > 3 nM; Drug metabolism [20]: Active; solubility [21]: Insoluble; Drug degradation [22]: 3%; solubility [23]: soluble; Drug metabolism [24]: Active; Drug metabolism [25]: Active; solubility [26]: soluble; solubility [27]: soluble; solubility [28]: Insoluble
